Test results taken from the M2OR odorant receptor database.

The compounds below were run against T1, OR1A1 (Homo sapiens) (UniProt Q9P1Q5). Conditions: stereoisomer not certain.
T1 sequence (whole entry): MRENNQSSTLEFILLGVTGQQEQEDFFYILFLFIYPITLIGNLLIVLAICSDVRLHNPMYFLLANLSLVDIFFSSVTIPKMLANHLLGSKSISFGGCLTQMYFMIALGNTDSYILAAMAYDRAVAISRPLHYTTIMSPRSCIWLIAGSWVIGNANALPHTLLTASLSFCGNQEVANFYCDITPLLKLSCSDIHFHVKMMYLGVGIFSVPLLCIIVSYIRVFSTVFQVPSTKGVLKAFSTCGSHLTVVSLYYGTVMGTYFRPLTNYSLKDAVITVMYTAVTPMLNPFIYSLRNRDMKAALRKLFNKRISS
Outline: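 Each receptor–molecule pair is labelled responsive or non-responsive (inactive) according to whether the original authors judged the measured signal statistically different from baseline. The data were taken from the main text and supplementary material of published papers and checked for typos and inconsistencies. Assay methods differed by source, with transient luciferase assays in mammalian cell lines being common.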
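Also: active if original authors judged signal statistically different from baseline.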

| SMILES | odorant receptor agonist call |
| --- | --- |
| CCCCCCCC(=O)OCC | inactive |
| CCCCCO | inactive |
| O=C1Cc2ccccc2O1 | inactive |
| CC(=O)CCc1ccc(O)cc1 | inactive |
| CC1CCC(C(C)C)C(=O)C1 (stereo unspecified) | active |
| CCc1nccnc1CC | inactive |
| CC(=O)C=CC1C(C)=CCCC1(C)C (stereo unspecified) | inactive |
| CCCCC(CC)CCC(=O)O (stereo unspecified) | inactive |
| CCCC(=O)C(C)CC (stereo unspecified) | inactive |
| CC(=O)OCC=C(C)C | inactive |
| CCC(C(=O)O)c1ccccc1 (stereo unspecified) | inactive |
| CCCC1CCCC(=O)O1 (stereo unspecified) | inactive |
| CCC(C)C(=O)OC (stereo unspecified) | inactive |
| CCCCCCCC1CCC(=O)O1 (stereo unspecified) | inactive |
| CCCCOC=O | inactive |
| CCCCCCCCCS | active |
| COc1nccnc1CC(C)C | inactive |
| C=CC(O)CCCCC (stereo unspecified) | active |

| SMILES | odorant receptor agonist call |
| --- | --- |
| CCCCC1CCC(=O)O1 (stereo unspecified) | inactive |
| CCC(=O)O | inactive |
| CCO | inactive |
| CC(C)=CCCC(C)CC(=O)O (stereo unspecified) | inactive |
| CCCCCCCO | active |
| C=CCOC(=O)CCCCCC | active |
| CCCCC(C)=O | inactive |
| CC(C)=CC1CC(C)CCO1 (stereo unspecified) | inactive |
| CC(C)=CCCC(C)CC=O (stereo unspecified) | active |
| CC(=O)C(C)O (stereo unspecified) | inactive |
| CCCc1ccc(O)c(OC)c1 | inactive |
| COC(C=C(C)CCC=C(C)C)OC | inactive |
| CCCCCCC=CC=O | inactive |
| CC(C)CC=O | inactive |
| O=c1ccc2ccccc2o1 | inactive |
| COc1cccc(OC)c1O | inactive |
| CCCC(=O)C(C)=O | inactive |
| CCCCC(=O)O | inactive |
